Source: PubChem (several laboratories)
The list is not random: actives were taken first. Their share in the collection is about 9.6%.
APP 5UTR inh – APP translation inhibition; SH-SY5Y APP 5'UTR-luciferase reporter, luminescence; inhibition, % at 2 µM; hit rate 0.82% among 190,000; AID 1285;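 active means inhibition above a set limit, derived from the sample mean plus 3 SD, cut at about 45% in these data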
MT stabilize HCS – microtubule stabilizers in HeLa cells. HeLa tubulin immunostaining HCS, 24 h; share of cells brighter than vehicle mean+2SD. % tubulin-high responders, % at 10 µM. hit rate 0.83% among 200,000. AID 2205;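 active means plate Z-score above 3 for both tubulin-high and condensed-nucleus cell shares, with cell loss under 80%, at 10 µM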;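 further: anti alpha tubulin signal scored within the nucleus-defined area of each cell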
Ba/F3 V617F tox – reduce viability of Ba/F3 cells dependent on JAK2V617F. Ba/F3 EpoR-JAK2V617F viability, ATP luminescence. inhibition, % at 5.6 µM. hit rate 1.1% among 220,000. AID 1446;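 active means inhibition above the campaign mean plus 3 SD over all tested compounds, cut at about 24% in these data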;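 further: cytokine-independent growth of Ba/F3 cells driven by EpoR plus mutant JAK2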
L major viab – reduces viability of Leishmania major promastigotes; inhibition, % at 10 µM; AID 1063; hit rate 9% among 200,000; resazurin fluorescence viability; in the data active means inhibition above about 50%;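 further: promastigotes grown with compound for 44 hours at 28 °C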
BaF3 tox – parental Ba/F3 viability inhibition as JAK2V617F counter-screen; inhibition, % at 5.6 µM; CellTiter-Glo ATP luminescence; hit rate 1.1% among 220,000; AID 1486;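 active means inhibition above a per-campaign cutoff, the mean inhibition of all tested compounds plus 3 SD, cut at about 27% in these data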
b-catenin transl – beta-catenin nuclear translocation modulation | HeLa beta-catenin nuclear translocation, immunofluorescence imaging | nuclear translocation activity, % at 5 µM | hit rate 0.3% among 190,000;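 active means nuclear translocation activity above 50% at 5 µM, with a well cell count of 50 or more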;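 further: per-cell ratio of nuclear to cytoplasmic median beta-catenin stain intensity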
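test system = HeLa cells, endogenous beta-catenin | dosing = single 5 µM dose plus 0.02–20 µM confirmation series | times = compound treatment 24 h, 37°C, 5% CO2 | technique = beta-catenin immunofluorescence imaging with DAPI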
Hits are given with their value; . = inactive; / = no result given.

SMILES | APP 5UTR inh | MT stabilize HCS | Ba/F3 V617F tox | L major viab | BaF3 tox | b-catenin transl
Cc1ccc(OCC(O)CN2CCN(c3ccccc3)CC2)cc1 (centres undefined) | . | . | . | . | . | .
CC12CCC(C(=O)NCc3cccnc3)(OC1=O)C2(C)C (centres undefined) | . | . | . | . | . | /
COC(=O)c1ccc(SCC(=O)NC2CCCC2)c([N+](=O)[O-])c1 | . | . | . | 60 | . | .
Cc1cccc(-n2c(CNC(=O)c3cccc([N+](=O)[O-])c3C)n[nH]c2=S)c1 | . | 14 | . | . | . | .
CCc1ccccc1N(CC(=O)NCc1ccco1)C(=O)c1snc(C(N)=O)c1N | . | . | . | 62 | . | .
CCN=C1SC(C(=O)Nc2ccc(OC)cc2)CC(=O)N1CC (centres undefined) | . | . | . | . | . | .
Cc1ccc(-n2ncc(C(=O)Nc3cc(Cl)cc(Cl)c3)c2C2CCNCC2)cc1C | 79 | . | 95 | 101 | 86 | .
CCN(CC)c1ccc(/C=N/Nc2nc(C)cc(=O)[nH]2)c(O)c1 | 85.1 | . | . | 98.6 | . | .
Cc1cc(NC(=O)c2cc3cccc([N+](=O)[O-])c3[nH]2)ccc1F | / | / | . | / | . | .
CN(c1ccccc1)S(=O)(=O)c1cccc(NC(=O)c2cc(=O)c3ccccc3o2)c1 | . | . | . | 80 | . | .
COc1ccc(NC(=O)Nc2nc3ccccc3s2)cc1 | / | / | . | / | . | .
O=C(COC(=O)CSc1ccc2ccccc2c1)NCc1ccc2c(c1)OCO2 | . | . | . | . | . | .
COc1ccc(C(=O)CSc2nnc(-c3cccnc3)n2Cc2ccco2)cc1 | . | . | . | . | . | .
COc1ccc2oc(=O)c(/C(C)=N/Nc3ccccc3)cc2c1 | . | . | . | . | . | .
Cc1nc2ccccc2c2c(N)c3ccccc3n12 | . | . | . | 51 | . | .
O=S(=O)(Nc1ccc(Cc2ccncc2)cc1)c1ccc(Cl)c(Cl)c1 | . | . | . | 73.7 | . | /
CC(=O)c1cccc(OCC(=O)N(C)CC(=O)Nc2ccc(F)cc2)c1 | / | / | . | / | . | .
O=[N+]([O-])c1cccc(-c2nnc(C34CC5CC(CC(C5)C3)C4)o2)c1 | . | . | . | . | . | .
COc1ccc2nc(NC3=NC(C(=O)Nc4ccc(C)cc4)CC(=O)N3)nc(C)c2c1 (centres undefined) | . | . | . | . | . | .
CC1CCN(CCCNC(=O)c2ccc(CSCc3cccc(Cl)c3)o2)CC1 | . | . | . | 100 | . | /
Cc1ccc(CNC(=O)CCS(=O)(=O)c2ccc(Br)s2)cc1 | . | . | . | . | . | .
Cc1cc(NCc2ccccn2)n2nc(C)c(-c3ccccc3)c2n1 | / | / | . | / | . | .
CCCCN1C(=O)C2(NNc3ccccc3O2)c2ccccc21 (centres undefined) | . | . | . | 96 | . | .
Cc1cc(SCC(=O)Nc2cccc(S(N)(=O)=O)c2)c(C)cc1Br | . | . | . | . | . | .
CC1(C)CC(=O)C2=C(C1)NC(=S)C(C#N)C21CCCCC1 (centres undefined) | / | / | . | / | . | .
SMILES | APP 5UTR inh | MT stabilize HCS | Ba/F3 V617F tox | L major viab | BaF3 tox | b-catenin transl
COC(CNC(=O)c1ccc(N2CCC3(CC2)OCCO3)c([N+](=O)[O-])c1)OC | . | . | . | 60.0 | . | .
O=C(C(Cc1ccccc1)NS(=O)(=O)c1cccc2cccnc12)N1CCc2ccccc21 (centres undefined) | . | . | . | 94 | . | .
COc1ccc(C(=O)NCC(c2cccnc2)N2CCN(c3ccccc3OC)CC2)cc1OC (centres undefined) | . | . | . | 74.0 | . | .
COc1ccc(C(=O)/C=C/c2ccc(N3CCCCC3)c([N+](=O)[O-])c2)cc1 | . | . | . | . | . | .
COc1cc(OC)cc(C(=O)NCCCN2CCOCC2)c1 | . | . | . | . | . | .
CC1CCN(C2CC(=O)N(c3ccccc3)C2=O)CC1 (centres undefined) | . | . | . | . | . | .
COc1ccccc1-c1coc2cc(OCC(=O)OCc3ccccc3)ccc2c1=O | . | . | . | . | . | .
COc1cccc(/C=N/Nc2nc(Nc3ccccc3)nc(-n3nc(C)cc3C)n2)c1O | 79 | . | . | 100 | . | /
CC(C)c1ccc(/C=N/NC(=O)C(=O)NCCCN2CCOCC2)cc1 | . | . | . | . | . | .
COc1ccccc1NC(=O)Cn1nnc(-c2ccccc2NS(=O)(=O)c2ccccc2)n1 | . | . | . | 51 | . | .
CN1CCc2c(sc3c2C(=O)NC(c2ccco2)N3)C1 (centres undefined) | . | . | . | . | 30 | .
